The results in this text go back to ChEMBL document CHEMBL1137698, “Synthesis, spectral studies and in vitro antibacterial activity of steroidal thiosemicarbazone and their palladium (Pd (II)) complexes” (2009).

Structures are written as SMILES. Values after ≈ are worked out from the molar mass of the structure shown.

The subject of test [1] is Staphylococcus aureus. Nature of the test: Antibacterial activity against Staphylococcus aureus at 10 to 100 ug/mL after 18 hrs by disk diffusion method. The test is classed as functional. The method in brief:
(§1)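 Disk diffusion. Bacteria were subcultured in BHI for 18 h at 37 °C, then suspended in saline to McFarland standard. The suspension was mixed with sterile antibiotic agar at 40 °C and poured into plates. Paper disks of 6.0 mm were placed on nutrient agar. DMSO stock was diluted to 10, 20, 25, 50 and 100 per mL and applied to the disks. A DMSO disk served as negative control. Inhibition zones in mm were read after 18 h at 36 °C.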
On the technique in general: Agar diffusion results depend on both activity and mobility in agar.

For test [2], the system named is Streptococcus pyogenes. The test can be described thus: Antibacterial activity against Streptococcus pyogenes at 10 to 100 ug/mL after 18 hrs by disk diffusion method. The test is classed as functional. The method in brief:
as §1

In test [3] the test system is Salmonella typhimurium. The test can be described thus: Antibacterial activity against Salmonella Typhimurium at 10 to 100 ug/mL after 18 hrs by disk diffusion method. The test is classed as functional, Salmonella enterica subsp. enterica serovar Typhimurium. The method in brief: as §1
In test [4] the test system is Escherichia coli. Nature of the test: Antibacterial activity against Escherichia coli at 10 to 100 ug/mL after 18 hrs by disk diffusion method. The test is classed as functional. A digest of the protocol: as §1
In test [5] the test system is Staphylococcus aureus. The test can be described thus: Antibacterial activity against Staphylococcus aureus after 18 hrs by […]. The test is classed as functional. A digest of the protocol:
(§2)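 MIC by tube macrodilution. Test compounds dissolved in DMSO, serially diluted to final […]. Each tube received 24 h old inoculum, standard inoculum […]. Incubated 18 h at 37 °C. MIC read visually as the lowest concentration preventing visible growth.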

The test system of test [6] is Streptococcus pyogenes. The test can be described thus: Antibacterial activity against Streptococcus pyogenes after 18 hrs by […]. In kind it is functional. A digest of the protocol:
as §2

Test [7] concerns Salmonella typhimurium. The test can be described thus: Antibacterial activity against Salmonella Typhimurium after 18 hrs by […]. The following applies: Salmonella enterica. In kind it is functional, Salmonella enterica subsp. enterica serovar Typhimurium. A digest of the protocol:
as §2

The subject of test [8] is Escherichia coli. Nature of the test: Antibacterial activity against Escherichia coli after 18 hrs by […]. In kind it is functional. A digest of the protocol:
as §2

In test [9] the test system is Staphylococcus aureus. The test can be described thus: Antibacterial activity against Staphylococcus aureus at 30 ug after 18 hrs by disk diffusion method. The settings on record: read-out: IZ. In kind it is functional. The method in brief: (§3)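 Amoxicillin […] disk, positive control in disk diffusion. Bacteria were subcultured in BHI for 18 h at 37 °C and suspended in saline to McFarland standard. Seeded antibiotic agar was poured into plates and 6.0 mm paper disks placed. Inhibition zone in mm was read after 18 h at 36 °C.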

Test [10] concerns Streptococcus pyogenes. Nature of the test: Antibacterial activity against Streptococcus pyogenes at 30 ug after 18 hrs by disk diffusion method. The test is classed as functional. The following applies: read-out: IZ. A digest of the protocol:
as §3

In test [11] the test system is Salmonella typhimurium. The test can be described thus: Antibacterial activity against Salmonella Typhimurium at 30 ug after 18 hrs by disk diffusion method. In kind it is functional, Salmonella enterica subsp. enterica serovar Typhimurium. The following applies: Salmonella enterica, read-out: IZ. A digest of the protocol:
as §3

For test [12], the system named is Escherichia coli. The test can be described thus: Antibacterial activity against Escherichia coli at 30 ug after 18 hrs by disk diffusion method. In kind it is functional. The following applies: read-out: IZ. The method in brief: as §3

Regarding `Cc1cccc(NC(=S)N/N=C2\CC[C@@]3(C)C(=CC[C@H]4[C@@H]5CC[C@H]([C@H](C)CCCC(C)C)[C@@]5(C)CC[C@@H]43)C2)c1`, the “inhibition zone (IZ)” value in test [1] came out at 12.4 mm; in test [2], 10.6 mm; in [3], 10.6 mm; in [4] it was 11.2 mm. Besides, the MIC (commonly the lowest concentration found to suppress growth) in [5] turned out to be 128 µg/mL (≈ 234 µM); in test [6], 128 µg/mL (≈ 234 µM); in test [7], 128 µg/mL (≈ 234 µM); in test [8], 256 µg/mL (≈ 467 µM).
As to `Cc1ccccc1NC(=S)N/N=C1\CC[C@@]2(C)C(=CC[C@H]3[C@@H]4CC[C@H]([C@H](C)CCCC(C)C)[C@@]4(C)CC[C@@H]32)C1`, the “inhibition zone (IZ)” value in [1] stood at 14.2 mm; in test [2], 12.8 mm; in [3] it was 12.4 mm; in test [4], 14.2 mm. The MIC is 64 µg/mL (≈ 117 µM) in test [5], 64 µg/mL (≈ 117 µM) in test [6], 128 µg/mL (≈ 234 µM) in test [7] and 128 µg/mL (≈ 234 µM) in [8].
Turning to `Cc1ccc(NC(=S)N/N=C2\CC[C@@]3(C)C(=CC[C@H]4[C@@H]5CC[C@H]([C@H](C)CCCC(C)C)[C@@]5(C)CC[C@@H]43)C2)cc1`, the “inhibition zone (IZ)” value in [1] is given as 12.6 mm; in [2] it was 11.5 mm; in [3], 10.2 mm; in test [4], 10.2 mm. Further, the MIC is 256 µg/mL (≈ 467 µM) in [5], 256 µg/mL (≈ 467 µM) in [6], 128 µg/mL (≈ 234 µM) in [7] and 128 µg/mL (≈ 234 µM) in test [8].
Regarding `CC1(C)S[C@@H]2[C@H](NC(=O)[C@H](N)c3ccc(O)cc3)C(=O)N2[C@H]1C(=O)O` [AMOXICILLIN], the zone of inhibition at 30 µg/disc is 21 mm in test [9], 22.2 mm in [10], 25.2 mm in test [11] and 20 mm in [12]. The MIC in test [5], in test [6], in test [7] and in test [8] was 32 µg/mL (≈ 87.6 µM) in each case.
